The source made the active and inactive calls. The rule behind the calls is not given here.

Usually IC50 stands for the point on the concentration scale where inhibition reaches its midpoint.

Test [1] relates to HT-29. Description: Induction of cell cycle arrest in human HT-29 cells assessed as accumulation of cells at G0/G1 phase at 1 uM incubated for 24 hrs by RAase A/PI staining based flow cytometry analysis (reference value: 57%). Type of test: functional.
For test [2], the system named is HT-29. The test is described as follows: Induction of cell cycle arrest in human HT-29 cells assessed as accumulation of cells at G2/M phase at 1 uM incubated for 24 hrs by RAase A/PI staining based flow cytometry analysis (reference value: 16%). Type of test: functional. For orientation: Flow cytometry measures light scatter and fluorescence of single cells or particles in a stream.

The subject of test [3] is HT-29. Description: Induction of cell cycle arrest in human HT-29 cells assessed as accumulation of cells at G0/G1 phase at 1 uM incubated for 24 hrs in presence of 2,3-bis(amino((2aminophenyl)thio)methylene)succinonitrile by RAase A/PI staining based flow cytometry analysis (reference value: 57%). It is filed as functional.
Test [4] has as its system HT-29. Description: Induction of cell cycle arrest in human HT-29 cells assessed as accumulation of cells at G2/M phase at 1 uM incubated for 24 hrs in presence of 2,3-bis(amino((2-aminophenyl)thio)methylene)succinonitrile by RAase A/PI staining based flow cytometry analysis (reference value: 16%). It is filed as functional.
Test [5] relates to MCF7. The test is described as follows: Antiproliferative activity against […] human MCF7 cells assessed as inhibition of cell growth incubated for 72 hrs by alamar blue assay. Type of test: functional, cell-based. The settings on record: MCF7, 72 h. A digest of the protocol: (§1)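 Cells seeded 24 h before treatment (HL-60 4 × 10⁴, MCF-7 5 × 10³ per well), then given medium, vehicle (1% ethanol v/v) or serial dilutions (eight concentrations) for 72 h. Alamar Blue (10% v/v) added for 3–5 h at 37 °C in the dark, fluorescence read at ex 530/em 590 nm. Viability expressed relative to vehicle (100%), IC50 from dose–response curves; three experiments in triplicate.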
For orientation: Alamar Blue is a resazurin reagent that responds to reducing activity.

Test [6] has as its system HL-60. Description: Antiproliferative activity against […] human HL-60 cells assessed as inhibition of cell growth incubated for 72 hrs by alamar blue assay. Type of test: functional, cell-based. The settings on record: HL-60, 72 h. The procedure, abridged:
as §1

The subject of test [7] is HT-29. Description: Antiproliferative activity against combretastatin A-4 resistant human HT-29 cells assessed as inhibition of cell growth incubated for 72 hrs by SRB assay. Type of test: functional, cell-based. The settings on record: HT-29, 72 h. The procedure, abridged:
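HT-29 (DMEM Glutamax, 10% FBS) seeded at 1 × 10⁴ cells/well, treated after 24 h with vehicle (1% ethanol v/v) or serial dilutions (eight concentrations) for 72 h; viability measured by sulforhodamine B protocol. Percent viability relative to vehicle control, IC50 from dose–response curves; mean of three experiments in triplicate.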
Background: The SRB assay estimates cell density from bound dye.

Test [8] relates to HT-29. The test is described as follows: Induction of cell cycle arrest in human HT-29 cells assessed as accumulation of cells in G2/M phase at 1 uM incubated for 24 to 72 hrs by RNase/PI staining based flow cytometry analysis. It is filed as functional. The conditions noted are these: time 24-72 hrs.
Test [9] deals with HT-29. The test is described as follows: Induction of cell cycle arrest in human HT-29 cells assessed as accumulation of cells in sub-G1 phase at 1 uM incubated for 72 hrs by RNase/PI staining based flow cytometry analysis (reference value: 6%). Type of test: functional.
In test [10] the target is T1, Tubulin (Homo sapiens) (UniProt P68371+Q9H4B7+P0DPH7+P68366+Q13509+Q71U36+P04350+Q3ZCM7+P07437+P68363+Q9BQE3+Q6PEY2+Q13885+Q9BVA1+Q9BUF5). Description: Induction of microtubule disruption in human HT-29 cells assessed as effect on microtubule organization at 1 uM incubated for 16 hrs by immunofluorescence based confocal microscopic analysis. Type of test: cell-based.

The subject of test [11] is HT-29. The test is described as follows: Induction of cell cycle arrest in human HT-29 cells assessed as accumulation of cells in sub-G1 phase at 0.5 uM incubated for 72 hrs by RNase/PI staining based flow cytometry analysis (reference value: 6%). Type of test: functional. The procedure, abridged: (§2)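 HT-29 treated with vehicle (0.1% ethanol v/v) or compound at 0.5 µM for 24, 48 and 72 h. Adherent plus detached cells collected, fixed overnight in ice-cold 70% ethanol at −20 °C, stained with PI (50 µg/mL) plus RNase A (50 µg/mL) 30 min at 37 °C. 10,000 cells analysed by flow cytometry at 488 nm; sub-G1, G0/G1, G2/M gated on DNA content; mean of three experiments.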

Test [12] relates to HT-29. Description: Induction of cell cycle arrest in human HT-29 cells assessed as accumulation of cells at G2/M phase at 0.5 uM incubated for 72 hrs by RNase/PI staining based flow cytometry analysis relative to control. It is filed as functional. The procedure, abridged:
as §2

Test [13] has as its system HT-29. The test is described as follows: Induction of cell cycle arrest in human HT-29 cells assessed as reduction in cells in G0 phase at 0.5 uM incubated for 72 hrs by RNase/PI staining based flow cytometry analysis. Type of test: functional. A digest of the protocol: as §2
The test system of test [14] is HT-29. Description: Induction of cell cycle arrest in human HT-29 cells assessed as reduction in cells in S phase at 0.5 uM incubated for 72 hrs by RNase/PI staining based flow cytometry analysis. Type of test: functional. The procedure, abridged:
as §2

The target of test [15] is T1, Tubulin (Homo sapiens). The test is described as follows: Induction of microtubule disruption in human HT-29 cells assessed as complete loss of microtubule structure incubated for 16 hrs by immunofluorescence based confocal microscopic analysis. Type of test: cell-based. A digest of the protocol:
(§3)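 Fixed in 4% paraformaldehyde, permeabilised in 0.5% Triton X-100, blocked in 5% BSA, stained with anti-α-tubulin-FITC (DM1A, 1:100, 2 h) and Alexa Fluor 488, DAPI counterstain; confocal imaging, three occasions.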

Test [16] deals with T1, Tubulin (Homo sapiens). The test is described as follows: Induction of microtubule disruption in human HT-29 cells assessed as appearance of multiple micronucleus incubated for 16 hrs by immunofluorescence based confocal microscopic analysis. Type of test: cell-based. A digest of the protocol: as §3

In the case of `COc1ccc(C2C(c3ccccc3)C(=O)N2c2cc(OC)c(OC)c(OC)c2)cc1O` (mixture of isomers), the Activity in [1] was found to be 60%; in test [2], 16%; in [3], 26%; in test [4] it was 58%; in test [9], 5%. The IC50 worked out at 4 nM in test [5], 2 nM in [6] and 430 nM in [7]. Besides, the outcome in [8] and in test [10] was inactive.
Consider `COc1ccc(C2C(c3ccccc3)C(=O)N2c2cc(OC)c(OC)c(OC)c2)cc1` (mixture of isomers), for which the figures for the Activity in test [11] and in test [12] were 19% and 50%, respectively. Besides, the half-inhibitory concentration (IC50) in [5] is 15 nM; in test [6] it was 24 nM; in [7], 22 nM. Moreover, the result in test [13], in test [14], in test [15] and in [16] was Active.

The values above are taken from ChEMBL document CHEMBL5252538, “β-Lactam analogues of combretastatin A-4 prevent metabolic inactivation by glucuronidation in chemoresistant HT-29 colon cancer cells” (Eur J Med Chem, 2017).
